Gli-Sufu antag = Gli-Sufu pathway antagonists, primary screen, luciferase luminescence, Sufu-KO-LIGHT cells, uHTS; Sufu-KO-LIGHT fibroblasts, Gli luciferase reporter luminescence; inhibition, % at 5 µM; 340,000 tested, 0.74% active; AID 588413, 2011;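 active means inhibition above about 55%, limit read from the data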
697 NFkB inh = inhibitors of PMA/ionomycin-induced NF-kB reporter, 697 cells, primary screen, B-cell NF-kB inhibitor project, cell-based, luminescence, uHTS. 697 B-cell NF-kB luciferase reporter, 16 h. inhibition, % at 4 µM. 330,000 tested, 0.33% active; in the data active means inhibition above about 35%
Jurkat NFkB inh = inhibitors of induced NF-kB luciferase reporter, primary screen, TCR NF-kB activation inhibitor project, cell-based, luminescence, uHTS. Jurkat, PMA/ionomycin-induced NF-kB luciferase reporter. inhibition, % at 4 µM. 330,000 tested, 0.53% active; in the data active means inhibition above about 50%
UPR CHOP act = activators of apoptotic CHOP UPR arm, primary screen, cell-based, CHO-CHOP luciferase reporter, luminescence, uHTS; UPR activation; percent of tunicamycin response over DMSO baseline; activation, % at 10 µM; 330,000 tested, 0.34% active; AID 449763, 2010;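 active means at 10 µM dose, activation of 40% or more, normalized to positive control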
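assay system = CHO CHOP reporter cells | amount = 500 CHO-CHOP cells per well | buffer or medium = F12 with 10% FBS | incubation = 16-18 h cell attachment, then 6 h compound exposure, 37 °C | detection = luminescence read with Steady-Glo | read-out = percent activation relative to tunicamycin control | controls = tunicamycin high control, DMSO low control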
UPR XBP1 act = activators of adaptive XBP1 UPR arm, primary screen, cell-based, CHO-XBP1 luciferase reporter, luminescence, uHTS | IRE1-XBP1 UPR activation; percent of tunicamycin response, DMSO as zero | activation, % at 20 µM | 330,000 tested, 0.33% active | AID 463104, 2010;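 active means versus positive control, 20 µM dose yields 30% or more activation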
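Material: CHO cell line with stable XBP1 luciferase reporter; buffer or medium: F12 medium containing 10% fetal bovine serum; compound: single point, 20 µM final compound, 1% DMSO; incubation: 6 h treatment, 37 °C; measured by: glow luminescence from Steady-Glo reagent; evaluation: activation, % of tunicamycin; control set: tunicamycin high, DMSO low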
CHOP inh = inhibitors of CHOP promoter induction, primary screen, cell-based, unfolded protein response, luciferase reporter; CHO-K1 CHOP-promoter luciferase, tunicamycin-induced, 15-18 h; inhibition, % at 10 µM; 220,000 tested, 3.8% active; AID 2732, 2010;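 active means compounds that reduced the stress-induced luciferase reporter signal by more than about 70% of percent inhibition, limit read from the data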
Jurkat NFkB conf = PMA/ionomycin-induced NF-kB reporter inhibitors, Jurkat retest, confirmation, T-cell NF-kB inhibitor project, cell-based, luminescence, single concentration | shares compounds with Jurkat NFkB inh | Jurkat NF-kB luciferase, 16 h | inhibition, % at 4 µM | 2,700 tested, 27% active | AID 435020, 2010;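 active means inhibition reaching about 45% at 4 µM in either replicate, limit read from the data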
697 NFkB conf = PMA/ionomycin-induced NF-kB reporter inhibitors, 697 retest, confirmation, B-cell NF-kB inhibitor project, cell-based, luminescence, single concentration; 697 B-cell NF-kB luciferase, 16 h; 2,000 tested, 35% active; inhibition, % at 4 µM; AID 449746, 2010; shares compounds with 697 NFkB inh; in the data active means inhibition mostly above about 28%, no sharp cut-off; inactive means mostly below about 22%
Numbers stand for hits; – = inactive; · = not tested or not shown. In the library only some 3.9% were active in any assay of this set; here they are far more common.

SMILES	Gli-Sufu antag	697 NFkB inh	Jurkat NFkB inh	UPR CHOP act	UPR XBP1 act	CHOP inh	Jurkat NFkB conf	697 NFkB conf
COc1ccc(-c2noc(-c3ccccc3F)n2)cc1	–	–	–	–	–	–	–	–
Cc1ccc(-c2csc(Nc3ccccn3)n2)cc1	–	–	–	–	–	·	–	–
Cc1ccc(/C=C/c2nc3ccccc3s2)s1	–	–	–	–	–	–	·	–
COc1ccccc1-c1nc(-c2cccc(C)c2)no1	–	–	–	–	–	–	–	–
NC(=O)c1ccccc1NC(=O)c1ccc2ccccc2c1	–	–	–	–	–	·	–	·
CC1=NNC(=O)/C1=C\c1cn(-c2ccccc2)nc1-c1ccc(Cl)cc1	–	36.5	95.2	–	–	107.9	46.2	–
COc1ccc(-c2csc(NC(=O)C3CC(=O)N(Cc4ccccc4)C3)n2)cc1OC (configuration not stated)	–	–	–	–	–	·	·	·
N#CC(c1cccc(Cl)c1)c1ccc2c(C(F)(F)F)cc(C(F)(F)F)nc2n1 (configuration not stated)	88	66	58	–	–	102	59	33
O=C(/C=C/c1c(F)cccc1Cl)NCCCN1CCOCC1	–	–	–	–	–	·	·	·
Cc1ccc(NC(=O)N2CCc3ccccc32)cc1C	–	–	–	–	–	–	–	–
COC(=O)c1cnc(Oc2ccc(NC(=O)NC(=O)c3c(F)cccc3F)cc2)cc1C(F)(F)F	–	–	–	–	–	–	·	·
Cc1ccc(CNC(=O)c2ccc(CNS(=O)(=O)c3ccc4c(c3)C(C)(C)C(=O)N4C)cc2)o1	–	–	–	–	–	·	·	·
O=C1N(c2ccccc2)CCN1c1ccccc1	–	–	–	–	–	·	–	–
CCCCCCCCC(NC(=O)c1ccc(C#N)cc1)C(=O)NCCC (configuration not stated)	–	–	–	–	–	·	·	·
Cc1ccc(NC(=O)CN(C)C(=O)COc2cccc3ccc(C)nc23)cc1	–	–	–	–	–	·	–	·
O[C@@H]1[C@@H](O)C=C2CCN3Cc4cc5c(cc4[C@H]1C23)OCO5 (some centres not stated)	69.2	–	96.4	–	–	·	89.3	–
c1ccc(-c2csc(Nc3ccccn3)n2)cc1	–	–	–	–	–	·	–	–
N#Cc1nc(Nc2cccc(Cl)c2)c2ncn(C3CCCC3)c2n1	–	–	–	–	–	·	–	–
COc1cc([C@@H]2c3cc4c(cc3[C@H](O)[C@H]3COC(=O)[C@H]23)OCO4)cc(OC)c1OC	–	–	72.5	–	–	·	62.3	–
CC(C)(C)C(=O)Nc1ccc(C(=O)OC2CCCCC2)cc1	–	–	–	–	–	–	–	–
Cc1ccc(C(=O)NCCNc2ncc(C(F)(F)F)cc2Cl)cc1[N+](=O)[O-]	–	–	–	–	–	·	·	·
O=C(Nc1ccc2c(c1)CCC2)c1ccccc1Br	–	–	–	–	–	–	–	·
CC1(C)CCc2cc(-c3ccnc(=S)[nH]3)ccc2O1	–	–	–	–	–	–	–	–
CCOC(=O)c1sc2nc(C)c3c(c2c1N)CC(C)(C)OC3	–	–	–	–	–	–	·	·
COc1ccc(-c2csc(Nc3ccccn3)n2)cc1OC	–	–	–	–	–	·	–	–
Fc1ccc(-c2csc(Nc3ccccn3)n2)c(F)c1	–	–	–	–	–	·	–	–

Screening results as filed in PubChem.
